Measured values reported in ChEMBL document CHEMBL4346654 (Eur J Med Chem, 2019).
Values after ≈ are worked out from the molar mass of the structure shown.

Columns and labels:
Rattus norvegicus [1] = assay: Ratio of test compound plasma clearance to telithromycin plasma clearance in Sprague-Dawley rat at 20 mg/kg, po after 0.25 to 24 hrs by LC-MS/MS analysis; assay type: ADME, organism-based; details: in vivo
Rattus norvegicus [2] = assay: Ratio of test compound AUC to telithromycin AUC in Sprague-Dawley rat at 20 mg/kg, po after 0.25 to 24 hrs by LC-MS/MS analysis; assay type: ADME, organism-based; details: in vivo
[3] = Ratio of test compound MRT to telithromycin MRT in Sprague-Dawley rat at 20 mg/kg, po after 0.25 to 24 hrs by LC-MS/MS analysis; assay type: ADME, organism-based; details: in vivo
Staphylococcus aureus [4] = assay: Antibacterial activity against MLS-resistant Staphylococcus aureus PU 20 expressing constitutive ermC gene assessed as reduction in microbial growth by CLSI based two-fold broth dilution method; assay type: functional
Streptococcus pneumoniae [5] = assay: Selectivity ratio of MBC to MIC for penicillin-susceptible Streptococcus pneumoniae PU 09 expressing mef gene; assay type: functional
Summary of the method: (§1)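 Isolates were identified by 16S rDNA sequencing. MIC was determined by CLSI-recommended two-fold broth dilution. For MBC, samples from 1–8 fold MIC were transferred to culture medium and subcultured for 24 h without antibiotic.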

Streptococcus pneumoniae [6] = assay: Selectivity ratio of MBC to MIC for Streptococcus pneumoniae 07P390 expressing constitutive ermB gene; assay type: functional; summary of the method: as §1
Rattus norvegicus [7] = assay: Ratio of test compound half life to telithromycin half life in Sprague-Dawley rat at 20 mg/kg, po after 0.25 to 24 hrs by LC-MS/MS analysis; assay type: ADME, organism-based; details: in vivo
[8] = AUC (0 to t) in Sprague-Dawley rat at 20 mg/kg, po after 0.25 to 24 hrs by LC-MS/MS analysis; assay type: ADME, organism-based; parameters: time upper 24 hr, dose 20 mg/kg, time lower 0.25 hr, route oral; details: in vivo
Summary of the method: (§2)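 Male SD rats were given a single 20 mg/Kg oral dose. Blood was sampled at 0.25, 0.5, 1, 2, 4, 6, 8 and 24 h and centrifuged at 2500 g for 5 min at 4 °C. Drug levels were quantified by LC-MS/MS. t1/2, Cmax, Tmax, CL, MRT and AUC were calculated from the concentration–time data.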

[9] = Half life in Sprague-Dawley rat at 20 mg/kg, po after 0.25 to 24 hrs by LC-MS/MS analysis; assay type: ADME, organism-based; details: in vivo; summary of the method: as §2
Staphylococcus aureus [10] = assay: Bactericidal activity against MLS/methicillin-resistant Staphylococcus aureus PU 32 expressing inducible ermA gene pretreated followed by subculture in absence of compound measured after 24 hrs; assay type: functional
Summary of the method: (§3)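 MBC assay. Following MIC determination by CLSI standard two-fold broth dilution, samples at 1–8 fold MIC were transferred to fresh culture medium. They were subcultured for 24 h without antibiotic. Isolates were identified by 16S rDNA sequencing. S. aureus ATCC 29213 was used as a control strain.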

[11] = Tmax in Sprague-Dawley rat at 20 mg/kg, po after 0.25 to 24 hrs by LC-MS/MS analysis; assay type: ADME, organism-based; details: in vivo; summary of the method: as §2
Streptococcus pyogenes [12] = assay: Bactericidal activity against Streptococcus pyogenes 12-207 expressing mef gene pretreated followed by subculture in absence of compound measured after 24 hrs; assay type: functional; summary of the method: as §1
Streptococcus pyogenes [13] = assay: Bactericidal activity against MLS-resistant Streptococcus pyogenes 12-206 expressing constitutive ermA gene pretreated followed by subculture in absence of compound measured after 24 hrs; assay type: functional; summary of the method: as §3
Cytochrome P450 3A4 = Cytochrome P450 3A4 (Homo sapiens, UniProt P08684); assay: Inhibition of CYP3A4 in human liver microsomes assessed as reduction in metabolite formation using midazolam as substrate incubated for 10 mins in presence of NADPH by HPLC based mass spectrometric method; assay type: ADME
Chain of Cytochrome P450 3A4 (P08684 whole entry): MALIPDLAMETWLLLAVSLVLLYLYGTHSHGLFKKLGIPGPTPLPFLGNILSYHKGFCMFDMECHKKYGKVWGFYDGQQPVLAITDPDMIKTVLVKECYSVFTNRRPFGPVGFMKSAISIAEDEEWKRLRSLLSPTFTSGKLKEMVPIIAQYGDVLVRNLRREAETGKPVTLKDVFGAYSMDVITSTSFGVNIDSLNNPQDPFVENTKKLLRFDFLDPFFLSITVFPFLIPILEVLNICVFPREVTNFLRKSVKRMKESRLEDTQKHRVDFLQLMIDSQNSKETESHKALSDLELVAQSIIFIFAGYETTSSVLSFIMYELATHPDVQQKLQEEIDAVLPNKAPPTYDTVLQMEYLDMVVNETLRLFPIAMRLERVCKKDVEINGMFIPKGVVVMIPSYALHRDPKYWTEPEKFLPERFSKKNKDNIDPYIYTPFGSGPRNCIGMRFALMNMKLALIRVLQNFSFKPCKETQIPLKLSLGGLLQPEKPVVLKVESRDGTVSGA
Summary of the method: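 Human liver microsome CYP3A4 with midazolam substrate in 0.1 M potassium phosphate buffer was prewarmed at 37 °C for 5 min. Compound and 25 mM NADPH solution (stock) were added, then incubated at 37 °C for 10 min. Ketoconazole served as the positive inhibitor. Metabolite was measured by UPLC–triple quadrupole MS as the metabolite/internal standard peak area ratio, and IC50 was derived by curve fitting.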

Staphylococcus aureus [14] = assay: Bactericidal activity against MLS-resistant Staphylococcus aureus PU 20 expressing constitutive ermC gene pretreated followed by subculture in absence of compound measured after 24 hrs; assay type: functional; summary of the method: as §3
Moraxella catarrhalis [15] = assay: Antibacterial activity against erythromycin-susceptible Moraxella catarrhalis 13L332 assessed as reduction in microbial growth by CLSI based two-fold broth dilution method; assay type: functional
Streptococcus pyogenes [16] = assay: Bactericidal activity against MLS-resistant Streptococcus pyogenes 01-968 expressing inducible ermB gene pretreated followed by subculture in absence of compound measured after 24 hrs; assay type: functional; summary of the method: as §3
Streptococcus pyogenes [17] = assay: Antibacterial activity against Streptococcus pyogenes 12-207 expressing mef gene assessed as reduction in microbial growth by CLSI based two-fold broth dilution method; assay type: functional
Streptococcus pyogenes [18] = assay: Antibacterial activity against MLS-resistant Streptococcus pyogenes 12-206 expressing constitutive ermA gene assessed as reduction in microbial growth by CLSI based two-fold broth dilution method; assay type: functional
Streptococcus pneumoniae [19] = assay: Antibacterial activity against Streptococcus pneumoniae 07P390 expressing constitutive ermB gene assessed as reduction in microbial growth by CLSI based two-fold broth dilution method; assay type: functional
Streptococcus pyogenes [20] = assay: Antibacterial activity against MLS-resistant Streptococcus pyogenes 01-968 expressing inducible ermB gene assessed as reduction in microbial growth by CLSI based two-fold broth dilution method; assay type: functional
Haemophilus influenzae [21] = assay: Selectivity ratio of MBC to MIC for azithromycin-susceptible Haemophilus influenzae ATCC 49247; assay type: functional; summary of the method: as §1
Streptococcus pyogenes [22] = assay: Selectivity ratio of MBC to MIC for MLS-resistant Streptococcus pyogenes 12-206 expressing constitutive ermA gene; assay type: functional
Summary of the method: (§4)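 MBC/MIC ratio. MIC was measured by CLSI standard two-fold broth dilution. MBC was measured by transferring samples at 1–8 fold MIC to culture medium and subculturing for 24 h without antibiotic. Isolates were identified by 16S rDNA sequencing.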

Moraxella catarrhalis [23] = assay: Bactericidal activity against erythromycin-susceptible Moraxella catarrhalis 13L332 pretreated followed by subculture in absence of compound measured after 24 hrs; assay type: functional; summary of the method: as §1
Streptococcus pneumoniae [24] = assay: Antibacterial activity against erythromycin-susceptible Streptococcus pneumoniae ATCC49619 assessed as reduction in microbial growth by CLSI based two-fold broth dilution method; assay type: functional
Streptococcus pneumoniae [25] = assay: Bactericidal activity against erythromycin-susceptible Streptococcus pneumoniae ATCC49619 pretreated followed by subculture in absence of compound measured after 24 hrs; assay type: functional; summary of the method: as §1
Streptococcus pneumoniae [26] = assay: Bactericidal activity against penicillin-susceptible Streptococcus pneumoniae PU 09 expressing mef gene pretreated followed by subculture in absence of compound measured after 24 hrs; assay type: functional; summary of the method: as §1
Staphylococcus aureus [27] = assay: Selectivity ratio of MBC to MIC for MLS/methicillin-resistant Staphylococcus aureus PU 32 expressing inducible ermA gene; assay type: functional; summary of the method: as §4
Haemophilus influenzae [28] = assay: Bactericidal activity against azithromycin-susceptible Haemophilus influenzae ATCC 49247 pretreated followed by subculture in absence of compound measured after 24 hrs; assay type: functional; summary of the method: as §1
Streptococcus pyogenes [29] = assay: Selectivity ratio of MBC to MIC for Streptococcus pyogenes 12-207 expressing mef gene; assay type: functional; summary of the method: as §1
Staphylococcus aureus [30] = assay: Antibacterial activity against MLS-resistant Staphylococcus aureus PU 32 expressing inducible ermA gene assessed as reduction in microbial growth by CLSI based two-fold broth dilution method; assay type: functional
Moraxella catarrhalis [31] = assay: Selectivity ratio of MBC to MIC for erythromycin-susceptible Moraxella catarrhalis 13L332; assay type: functional; summary of the method: as §1
[32] = Cmax in Sprague-Dawley rat at 20 mg/kg, po after 0.25 to 24 hrs by LC-MS/MS analysis; assay type: ADME, organism-based; parameters: dose 20 mg/kg, route oral; details: in vivo; summary of the method: as §2
Haemophilus influenzae [33] = assay: Antibacterial activity against azithromycin-susceptible Haemophilus influenzae ATCC 49247 assessed as reduction in microbial growth by CLSI based two-fold broth dilution method; assay type: functional
[34] = MRT in Sprague-Dawley rat at 20 mg/kg, po after 0.25 to 24 hrs by LC-MS/MS analysis; assay type: ADME, organism-based; details: in vivo; summary of the method: as §2
Streptococcus pyogenes [35] = assay: Selectivity ratio of MBC to MIC for MLS-resistant Streptococcus pyogenes 01-968 expressing inducible ermB gene; assay type: functional; summary of the method: as §4
Streptococcus pneumoniae [36] = assay: Bactericidal activity against Streptococcus pneumoniae 07P390 expressing constitutive ermB gene pretreated followed by subculture in absence of compound measured after 24 hrs; assay type: functional; summary of the method: as §1
[37] = AUCinfinity in Sprague-Dawley rat at 20 mg/kg, po after 0.25 to 24 hrs by LC-MS/MS analysis; assay type: ADME, organism-based; parameters: dose 20 mg/kg, time infinity, route oral; details: in vivo; summary of the method: as §2
Streptococcus pneumoniae [38] = assay: Antibacterial activity against penicillin-susceptible Streptococcus pneumoniae PU 09 expressing mef gene assessed as reduction in microbial growth by CLSI based two-fold broth dilution method; assay type: functional

For `CC[C@H]1OC(=O)[C@@](C)(F)C(=O)[C@H](C)[C@@H](O[C@@H]2O[C@H](C)C[C@H](N(C)C)[C@H]2O)[C@](C)(OC)C[C@@H](C)/C(=N\OC/C=C/c2ccc3c(c2)c(=O)c(C(N)=O)cn3CC)[C@H](C)[C@H]2OC(=O)O[C@@]21C`, the Ratio (Rattus norvegicus [1]) was 1.5, the “Ratio AUC” value (Rattus norvegicus [2]) was 1.6 and the Ratio [3] was 2.3 to 2.6. The MIC (Staphylococcus aureus [4]) was 128 µg/mL, the Selectivity ratio (Streptococcus pneumoniae [5]) was 1 and the Selectivity ratio (Streptococcus pneumoniae [6]) was >8. It also gave a Ratio (Rattus norvegicus [7]) of 2.5 to 3.6, an AUC(0-t) [8] of 1460 ng·h/mL and a half-life [9] of 3.03 h. The MBC (Staphylococcus aureus [10]) was > 4 µg/mL, the Tmax [11] was 7 h and the MBC (Streptococcus pyogenes [12]) was 0.5 µg/mL (≈ 0.555 µM). For the same compound, the MBC (Streptococcus pyogenes [13]) was > 4 µg/mL, the IC50 (Cytochrome P450 3A4) was 5.14 µM and the MBC (Staphylococcus aureus [14]) was > 256 µg/mL. For the same compound, the MIC (Moraxella catarrhalis [15]) was 4 µg/mL, the MBC (Streptococcus pyogenes [16]) was > 0.016 µg/mL and the MIC (Streptococcus pyogenes [17]) was 0.062 µg/mL. The MIC (Streptococcus pyogenes [18]) was 0.5 µg/mL, the MIC (Streptococcus pneumoniae [19]) was 0.062 µg/mL and the MIC (Streptococcus pyogenes [20]) was ≤ 0.002 µg/mL. For the same compound, the Selectivity ratio (Haemophilus influenzae [21]) was 8, the Selectivity ratio (Streptococcus pyogenes [22]) was >8 and the MBC (Moraxella catarrhalis [23]) was > 32 µg/mL. For the same compound, the MIC (Streptococcus pneumoniae [24]) was ≤ 0.008 µg/mL, the MBC (Streptococcus pneumoniae [25]) was ≤ 0.008 µg/mL and the MBC (Streptococcus pneumoniae [26]) was 0.25 µg/mL (≈ 0.277 µM). The Selectivity ratio (Staphylococcus aureus [27]) was >8, the MBC (Haemophilus influenzae [28]) was 256 µg/mL (≈ 284 µM) and the Selectivity ratio (Streptococcus pyogenes [29]) was 8. For the same compound, the MIC (Staphylococcus aureus [30]) was 0.5 µg/mL, the Selectivity ratio (Moraxella catarrhalis [31]) was >8 and the Cmax [32] was 124 ng/mL. The MIC (Haemophilus influenzae [33]) was 32 µg/mL, the MRT [34] was 7.42 h and the Selectivity ratio (Streptococcus pyogenes [35]) was >8. The MBC (Streptococcus pneumoniae [36]) was > 0.5 µg/mL, the AUC [37] was 1538 ng·h/mL and the MIC (Streptococcus pneumoniae [38]) was 0.25 µg/mL.
